The results in this text go back to ChEMBL document CHEMBL1806486, “Discovery and evaluation of 3-phenyl-1H-5-pyrazolylamine-based derivatives as potent, selective and efficacious inhibitors of FMS-like tyrosine kinase-3 (FLT3)” (Bioorg Med Chem, 2011).

pIC50: −log10 of the molar value.

A word on the pIC50: it is the negative decadic logarithm of the IC50, by convention in mol/L. Usually GI50 stands for the concentration giving 50% growth inhibition. What is called AUC(0-inf) is total exposure, with the tail of the curve extrapolated. The term clearance denotes the rate of elimination divided by the concentration. Higher therefore signals a high capacity for elimination. In general, half-life refers to how long it takes for the measured level to halve. High values mean slow decline, low ones rapid decline. As usually defined, the inhibition is the change of the read-out against control, counted positive when it falls.

The target in data set [1] is T1, Aurora kinase A (Homo sapiens, UniProt O14965).
T1 sequence (O14965 whole entry): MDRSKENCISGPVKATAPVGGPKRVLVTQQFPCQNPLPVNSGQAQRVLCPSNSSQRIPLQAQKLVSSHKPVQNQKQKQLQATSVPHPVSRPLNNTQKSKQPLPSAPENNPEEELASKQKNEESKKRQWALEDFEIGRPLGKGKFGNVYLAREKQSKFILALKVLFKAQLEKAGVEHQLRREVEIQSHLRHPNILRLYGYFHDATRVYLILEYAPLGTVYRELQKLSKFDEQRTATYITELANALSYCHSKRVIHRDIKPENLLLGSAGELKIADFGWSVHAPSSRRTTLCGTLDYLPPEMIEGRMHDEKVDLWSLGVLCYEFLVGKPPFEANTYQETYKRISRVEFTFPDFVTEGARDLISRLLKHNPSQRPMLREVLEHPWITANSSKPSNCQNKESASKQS
Put plainly: Inhibition of recombinant GST-tagged Aurora A expressed in Sf9 insect cells after 90 mins by Kinase-Glo assay. Summed up:
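GST-Aurora A kinase domain (S123–S401, 150 ng) from Sf9 cells. Buffer was 50 mM Tris-HCl pH 7.4 with 10 mM NaCl, 10 mM MgCl2, 0.01% BSA and 1 mM DTT. Kinase-Glo Plus was added for 20 min at 25 °C before the luminescence read.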

The target of data set [2] is T2, Vascular endothelial growth factor receptor 2 (Homo sapiens, UniProt P35968). Put plainly: Inhibition of recombinant GST-tagged VEGFR2 expressed in Sf9 insect cells after 120 mins by Kinase-Glo assay. The data set is classed as cell-based. A general note: Kinase-Glo reads ATP consumption through a luciferase reaction.
T2 sequence (P35968 whole entry): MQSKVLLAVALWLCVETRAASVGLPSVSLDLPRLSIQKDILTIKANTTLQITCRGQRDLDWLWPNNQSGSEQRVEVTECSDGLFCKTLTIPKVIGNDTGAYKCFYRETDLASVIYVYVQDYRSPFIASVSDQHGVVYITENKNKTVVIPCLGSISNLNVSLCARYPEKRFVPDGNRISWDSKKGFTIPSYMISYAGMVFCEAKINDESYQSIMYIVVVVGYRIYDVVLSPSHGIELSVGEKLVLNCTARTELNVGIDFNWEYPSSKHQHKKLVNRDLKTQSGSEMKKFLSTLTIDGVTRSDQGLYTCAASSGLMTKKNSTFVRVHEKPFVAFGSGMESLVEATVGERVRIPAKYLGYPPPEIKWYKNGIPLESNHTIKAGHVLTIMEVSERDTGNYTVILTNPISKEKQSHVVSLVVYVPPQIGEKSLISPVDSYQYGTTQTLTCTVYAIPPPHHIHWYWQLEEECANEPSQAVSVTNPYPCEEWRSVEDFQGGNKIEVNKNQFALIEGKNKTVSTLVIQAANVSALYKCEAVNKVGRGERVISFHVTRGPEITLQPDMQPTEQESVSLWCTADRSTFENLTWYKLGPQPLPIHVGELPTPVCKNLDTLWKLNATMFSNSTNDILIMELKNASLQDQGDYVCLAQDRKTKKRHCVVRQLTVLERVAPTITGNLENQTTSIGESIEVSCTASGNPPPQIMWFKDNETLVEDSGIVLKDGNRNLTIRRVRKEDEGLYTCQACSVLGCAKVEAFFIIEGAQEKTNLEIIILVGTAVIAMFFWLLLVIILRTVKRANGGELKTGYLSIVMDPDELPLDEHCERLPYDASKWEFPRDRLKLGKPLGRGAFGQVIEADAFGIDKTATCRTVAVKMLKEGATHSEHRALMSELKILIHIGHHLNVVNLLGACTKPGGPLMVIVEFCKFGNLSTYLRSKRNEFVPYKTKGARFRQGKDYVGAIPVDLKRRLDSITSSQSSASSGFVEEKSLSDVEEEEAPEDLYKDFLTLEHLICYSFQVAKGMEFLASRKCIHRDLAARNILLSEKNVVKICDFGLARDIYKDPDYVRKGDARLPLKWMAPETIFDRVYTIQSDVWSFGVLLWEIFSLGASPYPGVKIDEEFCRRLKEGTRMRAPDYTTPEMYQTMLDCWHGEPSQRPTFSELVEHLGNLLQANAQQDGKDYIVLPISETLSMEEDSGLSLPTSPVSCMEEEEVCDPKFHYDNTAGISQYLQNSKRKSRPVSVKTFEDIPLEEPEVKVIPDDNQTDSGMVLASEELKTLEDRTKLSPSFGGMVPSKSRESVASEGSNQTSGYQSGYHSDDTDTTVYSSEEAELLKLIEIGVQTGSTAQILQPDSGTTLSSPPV
In data set [3] the target is T3, Vascular endothelial growth factor receptor 1 (Homo sapiens, UniProt P17948). Put plainly: Inhibition of recombinant GST-tagged VEGFR1 expressed in Sf9 insect cells after 120 mins by Kinase-Glo assay. The essentials:
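GST-VEGFR1 (R781–I1338) or GST-VEGFR2 (V789–V1356) kinase domain, 50–100 ng, from Sf9 cells. Read-out was Kinase-Glo Plus luminescence.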

The subject of data set [4] is MOLM-13. The experiment in a line: Antiproliferation activity against human MOLM13 cells expressing FLT3 mutation assessed as cell viability after 72 hrs by MTS method. The class given is functional. Conditions: MOLM-13, 72 h. In general terms: Tetrazolium assays rely on reduction of a dye to a coloured formazan, in cell work by metabolically active cells.
The target in data set [5] is T4, Receptor-type tyrosine-protein kinase FLT3 (Homo sapiens, UniProt P36888).
T4 sequence (P36888 whole entry): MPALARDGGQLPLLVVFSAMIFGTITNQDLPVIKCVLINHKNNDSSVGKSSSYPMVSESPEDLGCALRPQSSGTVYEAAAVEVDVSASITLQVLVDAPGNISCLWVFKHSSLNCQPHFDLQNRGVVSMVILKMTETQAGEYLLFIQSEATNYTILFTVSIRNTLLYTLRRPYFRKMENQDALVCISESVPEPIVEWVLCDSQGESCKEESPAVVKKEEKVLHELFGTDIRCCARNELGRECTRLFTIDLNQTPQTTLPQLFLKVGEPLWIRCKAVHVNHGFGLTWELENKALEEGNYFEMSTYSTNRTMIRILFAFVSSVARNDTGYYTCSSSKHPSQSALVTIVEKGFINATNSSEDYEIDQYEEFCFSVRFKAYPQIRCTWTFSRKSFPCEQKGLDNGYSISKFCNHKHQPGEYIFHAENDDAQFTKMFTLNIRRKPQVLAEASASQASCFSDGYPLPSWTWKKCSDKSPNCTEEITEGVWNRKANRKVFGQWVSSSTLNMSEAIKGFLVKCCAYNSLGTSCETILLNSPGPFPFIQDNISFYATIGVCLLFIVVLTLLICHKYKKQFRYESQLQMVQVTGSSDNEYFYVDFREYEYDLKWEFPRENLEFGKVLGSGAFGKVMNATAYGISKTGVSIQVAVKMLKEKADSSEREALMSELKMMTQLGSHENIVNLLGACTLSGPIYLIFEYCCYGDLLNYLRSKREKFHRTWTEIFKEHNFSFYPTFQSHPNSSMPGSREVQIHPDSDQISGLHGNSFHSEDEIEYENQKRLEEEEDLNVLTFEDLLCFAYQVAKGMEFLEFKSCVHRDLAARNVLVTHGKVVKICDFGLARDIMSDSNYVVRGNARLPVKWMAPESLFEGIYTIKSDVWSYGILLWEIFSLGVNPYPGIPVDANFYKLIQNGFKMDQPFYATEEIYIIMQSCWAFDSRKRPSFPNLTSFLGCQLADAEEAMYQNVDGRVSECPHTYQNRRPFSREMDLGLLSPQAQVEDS
Put plainly: Inhibition of GST-tagged FLT3 expressing wild type kinase domain expressed in Sf9 insect cells after 4 hrs by Kinase-Glo assay.

Data set [6] in a line: AUC (0 to infinity) in Sprague-Dawley rat at 5 mg/kg, iv. Further details: time infinity, dose 5 mg/kg, route intravenous. The data set is classed as ADME, organism-based. Conditions: plasma.
A short description of data set [7]: Clearance in Sprague-Dawley rat at 5 mg/kg, iv. The class given is ADME, organism-based. Details: dose 5 mg/kg, route intravenous. Conditions: in vivo.
The nature of data set [8]: Volume of distribution at steady state in Sprague-Dawley rat at 5 mg/kg, iv. The data set is classed as ADME, organism-based. The settings on record: in vivo, read-out: Vdss. Details: dose 5 mg/kg, route intravenous.
The nature of data set [9]: Half life in Sprague-Dawley rat at 5 mg/kg, iv. The data set is classed as ADME, organism-based. Further details: dose 5 mg/kg, route intravenous. Conditions: in vivo.
Data set [10] deals with Mus musculus. Put plainly: Toxicity in athymic nu/nu nude mouse assessed as lethality at 50 mg/kg, iv for continuous 5 days. The data set is classed as organism-based. Further details: dose 50 mg/kg, route intravenous. Conditions: in vivo, 120 h.
Data set [11] has as its system Mus musculus. The experiment in a line: Toxicity in normal mouse assessed as reduction of body weight at 50 mg/kg, iv for continuous 5 days. Conditions: in vivo, 120 h.
Data set [12] has as its target T2, Vascular endothelial growth factor receptor 2. Put plainly: Inhibition of recombinant GST-tagged VEGFR2 expressed in Sf9 insect cells at 1 uM after 120 mins by Kinase-Glo assay.
Data set [13] concerns the target Aurora kinase A (Homo sapiens) (UniProt O14965). The experiment in a line: Inhibition of recombinant GST-tagged Aurora A expressed in Sf9 insect cells at 1 uM after 90 mins by Kinase-Glo assay.
Data set [14] has as its target T3, Vascular endothelial growth factor receptor 1. The experiment in a line: Inhibition of recombinant GST-tagged VEGFR1 expressed in Sf9 insect cells at 1 uM after 120 mins by Kinase-Glo assay.
Data set [15] relates to MV4-11. Put plainly: Antiproliferation activity against FLT3/ITD harboring human MV4-11 cells after 72 hrs by MTS method. The data set is classed as functional. The settings on record: MV4-11, 72 h.
A short description of data set [16]: Antiproliferation activity against human RS4:11 cells expressing wild type FLT3 after 72 hrs by MTS method. The class given is functional. The settings on record: RS4-11, 72 h.
Data set [17] has as its system K562. The experiment in a line: Antiproliferation activity against human K562 cells expressing wild type BCR/ABL after 72 hrs by MTS method. The data set is classed as functional. The settings on record: K562, 72 h.
The test system of data set [18] is U-937. The experiment in a line: Antiproliferation activity against human FLT3 gene-deficient U937 cells after 72 hrs by MTS method. The settings on record: U-937, 72 h. The data set is classed as functional.
The subject of data set [19] is MOLT-4. Put plainly: Antiproliferation activity against human MOLT4 after 72 hrs by MTS method. The settings on record: MOLT-4, 72 h. The data set is classed as functional.
Data set [20] is described as follows: Ratio GI50 for human MOLM13 cells to IC50 for GST-tagged FLT3 expressing wild type kinase domain. The data set is classed as functional, MOLM-13.

T3 sequence (P17948 whole entry, the tested form may be a part): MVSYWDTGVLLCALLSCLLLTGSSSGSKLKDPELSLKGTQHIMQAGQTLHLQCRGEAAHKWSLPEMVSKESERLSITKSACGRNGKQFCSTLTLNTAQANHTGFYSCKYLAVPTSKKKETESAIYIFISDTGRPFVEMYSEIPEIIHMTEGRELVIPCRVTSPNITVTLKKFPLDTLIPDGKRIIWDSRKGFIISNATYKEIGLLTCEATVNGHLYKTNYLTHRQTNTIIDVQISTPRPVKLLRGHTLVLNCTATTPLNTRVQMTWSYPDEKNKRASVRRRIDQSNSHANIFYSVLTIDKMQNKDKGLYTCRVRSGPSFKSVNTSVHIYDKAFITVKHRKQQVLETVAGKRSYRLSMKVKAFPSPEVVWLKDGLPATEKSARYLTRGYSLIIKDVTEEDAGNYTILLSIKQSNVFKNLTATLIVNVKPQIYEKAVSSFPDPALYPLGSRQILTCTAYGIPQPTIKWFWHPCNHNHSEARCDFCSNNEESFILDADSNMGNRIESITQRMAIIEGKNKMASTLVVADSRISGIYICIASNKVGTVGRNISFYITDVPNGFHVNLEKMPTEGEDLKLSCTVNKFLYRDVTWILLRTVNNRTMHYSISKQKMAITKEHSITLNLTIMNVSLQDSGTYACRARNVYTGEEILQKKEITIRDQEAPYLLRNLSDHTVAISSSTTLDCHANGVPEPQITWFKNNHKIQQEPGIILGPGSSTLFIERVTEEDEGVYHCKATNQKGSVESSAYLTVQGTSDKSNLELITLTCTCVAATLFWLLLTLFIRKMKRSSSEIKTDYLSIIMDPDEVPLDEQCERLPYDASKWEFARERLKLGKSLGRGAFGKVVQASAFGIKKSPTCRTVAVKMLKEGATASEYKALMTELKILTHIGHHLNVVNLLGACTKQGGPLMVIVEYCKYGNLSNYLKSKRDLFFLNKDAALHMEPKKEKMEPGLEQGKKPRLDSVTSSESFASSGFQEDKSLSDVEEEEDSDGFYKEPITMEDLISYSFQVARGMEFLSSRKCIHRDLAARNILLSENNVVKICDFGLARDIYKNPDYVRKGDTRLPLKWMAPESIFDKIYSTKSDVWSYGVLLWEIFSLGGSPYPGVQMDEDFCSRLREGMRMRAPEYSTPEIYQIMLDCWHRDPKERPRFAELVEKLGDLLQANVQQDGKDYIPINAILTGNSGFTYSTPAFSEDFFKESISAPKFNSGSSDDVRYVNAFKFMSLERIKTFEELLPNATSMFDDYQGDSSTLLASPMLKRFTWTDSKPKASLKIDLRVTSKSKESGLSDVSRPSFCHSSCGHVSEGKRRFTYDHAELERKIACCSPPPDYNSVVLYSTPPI

In the case of `Cc1cccc(S(=O)(=O)Nc2cccc(-c3cc(NC(=O)c4ccc(N5CCN(C)CC5)cc4)[nH]n3)c2)c1`, the pIC50 is 6.37 in data set [1], 7.15 in data set [2], 6.85 in [3] and 8.15 in [5]. For the same compound, in [4], the GI50 is 16 nM. For the same compound, the total exposure AUC(0-inf) in [6] was determined as 1200 ng·h/mL. The compound also had a clearance in data set [7] of 67.4 mL/min/kg. The Vd in data set [8] was 2.6 L/kg. The half-life in data set [9] was 1.7 h. For the same compound, the Activity entry in data set [10] and in data set [11] was “Toxic” throughout.
For the compound `Cc1nc(NCCN(C)C)cc(Nc2cc(-c3cccc(NS(=O)(=O)c4ccccc4)c3)n[nH]2)n1`, the pIC50 in [1] is less than 6.00; in data set [3], less than 6.00; in data set [5] it was 7.15. The GI50 in [4] turned out to be 180 nM. For the same compound, the inhibition in data set [12] came out at 55%.
For the compound `Cc1ccc(S(=O)(=O)Nc2cccc(-c3cc(NC(=O)c4ccc(N5CCN(C)CC5)cc4)[nH]n3)c2)cc1`, the pIC50 is less than 6.00 in [2], less than 6.00 in [3] and 7.82 in [5]. Also, the GI50 in data set [4] was found to be 24 nM. The inhibition in data set [13] was determined as 50%.
With `O=C(Nc1cc(-c2cccc(NS(=O)(=O)c3ccccc3)c2)n[nH]1)c1ccc(CN2CCOCC2)cc1`, the pIC50 in [1] is 6.66; in data set [2], 6.25; in [5], 6.46. Also, the GI50 in data set [4] stood at 67 nM. Further, the inhibition in [14] amounted to 52%.
For the compound `O=C(Nc1cc(-c2cccc(NS(=O)(=O)c3ccccc3)c2)n[nH]1)c1ccc(OCCN2CCOCC2)cc1`, the values for the pIC50 in [2], in data set [3] and in data set [5] were less than 6.00, less than 6.00 and 7.15, respectively. In data set [4], the GI50 stood at 72 nM. The inhibition in data set [13] came to 50%.
`Cc1ccc(F)c(NC(=O)Nc2ccc(-c3cccc4[nH]nc(N)c34)cc2)c1` [LINIFANIB]: the GI50 was 40 nM in data set [15]; 9200 nM in [16]; greater than 20000 nM in data set [17]; 19000 nM in data set [18]; 6700 nM in data set [19].
As for `Cc1nc(Nc2cc(-c3cccc(NS(=O)(=O)c4ccccc4)c3)n[nH]2)cc(N2CCC(O)CC2)n1`, the pIC50 is 6.27 in data set [1], less than 6.00 in data set [2], less than 6.00 in data set [3] and 8.00 in [5]. The GI50 in [4] amounted to 120 nM. Besides, the Ratio in [20] stood at 12.
Consider `CN1CCN(c2ccc(C(=O)Nc3cc(-c4cccc(NS(=O)(=O)c5ccccc5)c4)n[nH]3)cc2)CC1`, for which the pIC50 in [1] is 6.47; in data set [2], 6.89; in [3], 6.68; in data set [5], 7.89. In addition, in data set [4], the GI50 worked out at 12 nM. Moreover, the AUC(0-inf) in [6] worked out at 551 ng·h/mL. In data set [7], this compound registered a clearance of 102 mL/min/kg. Further, the Vd in data set [8] is 15.5 L/kg. This compound gave a half-life in data set [9] of 4.5 h. Besides, the Activity result in [10] and in [11] was “Toxic” each time.
Turning to `Cc1nc(NCCCN2CCOCC2)cc(Nc2cc(-c3cccc(NS(=O)(=O)c4ccccc4)c3)n[nH]2)n1`, the pIC50 in data set [1] was 6.17; in data set [3], less than 6.00; in [5] it was 8.00. Also, the GI50 in data set [4] stood at 380 nM. Besides, the inhibition in [12] was determined as 55%.
